The record followed here is ChEMBL document CHEMBL4422685, “Design, synthesis and evaluation of a series of 5-methoxy-2,3-naphthalimide derivatives as AcrB inhibitors for the reversal of bacterial resistance” (Bioorg Med Chem Lett, 2019).

For data set [1], the system named is Escherichia coli. As to the kind of experiment: Toxicity against wild-type drug-resistant Escherichia coli […] at 128 ug/ml. The note with it: in vivo. It counts as organism-based. The method, boiled down:
(§1)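 MIC determination against wild-type resistant E. coli BW25113 and an isogenic acrB-deleted strain; highest concentration tested 128 mg/L.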

For data set [2], the system named is Escherichia coli. As to the kind of experiment: Toxicity against AcrB deficient Escherichia coli AcrB lacking at 128 ug/ml. Type of data set: organism-based. Conditions: in vivo. Summed up:
as §1

Data set [3] addresses T1, Multidrug efflux pump subunit AcrB (Escherichia coli (strain K12)) (UniProt P31224).
T1 sequence (whole entry): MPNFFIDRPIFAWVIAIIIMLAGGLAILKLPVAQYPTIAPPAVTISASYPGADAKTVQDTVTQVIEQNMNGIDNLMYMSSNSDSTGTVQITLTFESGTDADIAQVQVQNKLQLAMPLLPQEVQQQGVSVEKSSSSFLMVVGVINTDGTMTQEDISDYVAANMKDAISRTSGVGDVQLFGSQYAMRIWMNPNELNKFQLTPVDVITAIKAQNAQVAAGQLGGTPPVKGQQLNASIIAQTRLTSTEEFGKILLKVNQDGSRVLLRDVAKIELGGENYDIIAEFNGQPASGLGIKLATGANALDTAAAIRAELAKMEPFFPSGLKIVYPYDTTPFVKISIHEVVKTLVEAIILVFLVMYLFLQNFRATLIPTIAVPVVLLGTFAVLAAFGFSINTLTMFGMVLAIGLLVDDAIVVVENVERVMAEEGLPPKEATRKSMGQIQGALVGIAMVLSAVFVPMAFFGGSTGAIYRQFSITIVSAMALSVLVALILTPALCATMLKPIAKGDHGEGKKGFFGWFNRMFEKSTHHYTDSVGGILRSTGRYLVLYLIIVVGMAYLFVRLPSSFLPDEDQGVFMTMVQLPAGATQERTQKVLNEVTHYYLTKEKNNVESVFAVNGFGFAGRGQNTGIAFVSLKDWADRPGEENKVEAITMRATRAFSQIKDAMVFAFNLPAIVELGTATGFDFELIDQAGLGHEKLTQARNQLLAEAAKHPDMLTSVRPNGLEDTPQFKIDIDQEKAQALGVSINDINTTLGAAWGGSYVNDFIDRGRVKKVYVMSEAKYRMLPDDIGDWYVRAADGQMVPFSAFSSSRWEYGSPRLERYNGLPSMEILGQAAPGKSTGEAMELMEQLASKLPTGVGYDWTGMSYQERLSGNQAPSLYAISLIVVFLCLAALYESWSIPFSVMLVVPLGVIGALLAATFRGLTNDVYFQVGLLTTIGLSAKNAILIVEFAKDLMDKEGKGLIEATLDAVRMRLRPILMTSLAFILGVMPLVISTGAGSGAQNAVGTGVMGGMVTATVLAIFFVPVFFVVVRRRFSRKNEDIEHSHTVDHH
As to the kind of experiment: Inhibition of AcrB in wild-type drug-resistant Escherichia coli BW2113 assessed as potentiation of chloramphenicol-induced antimicrobial activity by measuring chloramphenicol MIC at 16 ug/ml by checkerboard titration method (Rvb =16 ug/ml).

For data set [4], the target named is T1, Multidrug efflux pump subunit AcrB (Escherichia coli (strain K12)). As to the kind of experiment: Inhibition of AcrB in wild-type drug-resistant Escherichia coli […] assessed as potentiation of chloramphenicol-induced antimicrobial activity by measuring chloramphenicol MIC at 32 ug/ml by checkerboard titration method (Rvb =16 ug/ml).
The target is the same in data set [5]. Put plainly: Inhibition of AcrB in wild-type drug-resistant Escherichia coli […] assessed as potentiation of chloramphenicol-induced antimicrobial activity by measuring chloramphenicol MIC at 64 ug/ml by checkerboard titration method (Rvb =16 ug/ml).
The target is the same in data set [6]. As to the kind of experiment: Inhibition of AcrB in wild-type drug-resistant Escherichia coli […] assessed as potentiation of chloramphenicol-induced antimicrobial activity by measuring chloramphenicol MIC at 128 ug/ml by checkerboard titration method (Rvb =16 ug/ml).
The target is the same in data set [7]. As to the kind of experiment: Inhibition of AcrB in wild-type drug-resistant Escherichia coli […] assessed as potentiation of erythromycin-induced antimicrobial activity by measuring erythromycin MIC at 8 ug/ml by checkerboard titration method (reference value: 64 ug/ml).
For data set [8] the target is unchanged. Put plainly: Inhibition of AcrB in wild-type drug-resistant Escherichia coli […] assessed as potentiation of erythromycin-induced antimicrobial activity by measuring erythromycin MIC at 16 ug/ml by checkerboard titration method (reference value: 64 ug/ml).
For data set [9] the target is unchanged. Put plainly: Inhibition of AcrB in wild-type drug-resistant Escherichia coli […] assessed as potentiation of erythromycin-induced antimicrobial activity by measuring erythromycin MIC at 32 ug/ml by checkerboard titration method (reference value: 64 ug/ml).
Data set [10] has the same target. Put plainly: Inhibition of AcrB in wild-type drug-resistant Escherichia coli […] assessed as potentiation of tetraphenyl phosphonium chloride-induced antimicrobial activity by measuring tetraphenyl phosphonium chloride MIC at 8 ug/ml by checkerboard titration method (reference value: 1024 ug/ml).
Data set [11] shares this target. Put plainly: Inhibition of AcrB in wild-type drug-resistant Escherichia coli […] assessed as potentiation of tetraphenyl phosphonium chloride-induced antimicrobial activity by measuring tetraphenyl phosphonium chloride MIC at 16 ug/ml by checkerboard titration method (reference value: 1024 ug/ml).
Data set [12] shares this target. Put plainly: Inhibition of AcrB in wild-type drug-resistant Escherichia coli […] assessed as potentiation of levofloxacin-induced antimicrobial activity by measuring levofloxacin MIC at 8 ug/ml by checkerboard titration method (reference value: 0.063 ug/ml).
For data set [13] the target is unchanged. As to the kind of experiment: Inhibition of AcrB in wild-type drug-resistant Escherichia coli […] assessed as potentiation of levofloxacin-induced antimicrobial activity by measuring levofloxacin MIC at 16 ug/ml by checkerboard titration method (reference value: 0.063 ug/ml).
Data set [14] has the same target. Put plainly: Inhibition of AcrB in wild-type drug-resistant Escherichia coli […] assessed as potentiation of levofloxacin-induced antimicrobial activity by measuring levofloxacin MIC at 32 ug/ml by checkerboard titration method (reference value: 0.063 ug/ml).
Data set [15] shares this target. As to the kind of experiment: Inhibition of AcrB in wild-type drug-resistant Escherichia coli […] assessed as potentiation of levofloxacin-induced antimicrobial activity by measuring levofloxacin MIC at 64 ug/ml by checkerboard titration method (reference value: 0.063 ug/ml).
Data set [16] shares this target. Put plainly: Inhibition of AcrB in wild-type drug-resistant Escherichia coli […] assessed as potentiation of levofloxacin-induced antimicrobial activity by measuring levofloxacin MIC at 128 ug/ml by checkerboard titration method (reference value: 0.063 ug/ml).
In data set [17] the test system is Escherichia coli. Put plainly: Induction of Escherichia coli outer membrane permeabilization assessed as increase in nitrocefin hydrolysis at 128 ug/ml by spectroscopic method. Type of data set: organism-based.
Data set [18] relates to Escherichia coli. Put plainly: Disruption of Escherichia coli inner membrane integrity at 128 ug/ml after 10 mins by DiOC2(3) probe based fluorescence assay. It counts as ADME, organism-based. The note with it: in vivo. Summed up:
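Bacterial suspensions pre-exposed to compound for 10 min, then DiOC2(3) added and fluorescence followed to plateau. Cells re-energized with 0.5% glucose; membrane potential (inside negative) read as fluorescence rise to plateau, then collapsed with the proton ionophore CCCP. Untreated cells run alongside.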

With `COc1cccc2cc3c(cc12)C(=O)N(Cc1ccccc1)C3=O`, the Activity result with Escherichia coli [1], with Escherichia coli [2], in the data set with Escherichia coli [17] and in the data set on Escherichia coli [18] was “Non-Toxic” throughout. Moreover, the MIC in [3] is 16 mg/L; in data set [4] it was 16 mg/L; in data set [5], 16 mg/L; in data set [6], 8 mg/L; in data set [7] it was 32 mg/L; in data set [8], 32 mg/L. Further, the MIC was found to be 32 mg/L in data set [9]; 1020 mg/L in data set [10]; 1020 mg/L in data set [11]; 0.063 mg/L in data set [12]; 0.063 mg/L in [13]; 0.063 mg/L in [14]. In addition, the MIC in data set [15] and in [16] was 0.063 mg/L throughout.

For the molecule `COc1cccc2cc3c(cc12)C(=O)N(C(C)C)C3=O`, the Activity entry in the data set with Escherichia coli [1], in the data set with Escherichia coli [2], in the data set on Escherichia coli [17] and in the data set with Escherichia coli [18] was “Non-Toxic” each time. Also, the MIC in data set [3] came out at 8 mg/L; in data set [4] it was 8 mg/L; in data set [5], 8 mg/L; in data set [6] it was 8 mg/L; in data set [7] it was 32 mg/L; in data set [8], 32 mg/L. For the same molecule, the MIC in [9] was determined as 32 mg/L; in data set [10] it was 1020 mg/L; in data set [11] it was 1020 mg/L; in [12] it was 0.063 mg/L; in data set [13] it was 0.063 mg/L; in data set [14], 0.063 mg/L. Further, the MIC in data set [15] and in [16] was 0.0313 mg/L in each case.

Take `CCc1ccccc1N1C(=O)c2cc3cccc(OC)c3cc2C1=O`: the Activity result in the data set on Escherichia coli [1], with Escherichia coli [2], in the data set with Escherichia coli [17] and in the data set on Escherichia coli [18] was “Non-Toxic” throughout. For the same molecule, the MIC in data set [3] was found to be 16 mg/L; in data set [4] it was 16 mg/L; in data set [5] it was 16 mg/L; in data set [6], 8 mg/L; in data set [7], 64 mg/L; in [8] it was 64 mg/L. Also, the MIC in data set [9] is 64 mg/L; in data set [10] it was 1020 mg/L; in [11] it was 1020 mg/L; in data set [12], 0.063 mg/L; in data set [13] it was 0.063 mg/L; in data set [14], 0.0313 mg/L. The MIC in data set [15] and in data set [16] was 0.0313 mg/L each time.
